Compound activity from PubChem.
TAAR1 antag: human TAAR1 antagonists, primary screen, Fluo-8 calcium fluorescence, CHO RD-HGA16 cells | Trace amine-associated receptor 1 (Homo sapiens), Q96RJ0 | antagonist | inhibition, % at 3 µM | hit rate 1.5% among 360,000;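 active = inhibition above a per-plate cutoff, the mean inhibition of test compounds on that plate plus 3 SD, cut at about 49% in these data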;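 note: 0% = DMSO plus EC80 beta-PEA response and 100% = DMSO alone without agonist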
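System: CHO RD-HGA16 cells bearing hTAAR1. Reagent: EC80 β-phenethylamine stimulus. Schedule: seeding 17-24 h prior, 75-min 37 °C, 30-min RT dye loading. Signal: Fluo-8 intracellular calcium dye fluorescence, real-time kinetic reads. Read-out: % inhibition from peak post-agonist over basal fluorescence ratio. Benchmarks: vehicle wells and EC80 agonist wells. Replicates: n of 1.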
CRFBP-R2 block: antagonists of CRF-BP/CRF-R2 complex, primary screen, cell-based, HEK293, calcium dye fluorescence, uHTS; CRF-induced calcium fluorescence; inhibition, % at 11.8 µM; hit rate 0.59% among 350,000; AID 588475, 2011;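 active = inhibition of the ligand-induced calcium signal above about 50% at the single tested concentration, limit read from the data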
ANO1 block: TMEM16A chloride channel inhibitors, primary screen, cell-based, HTS; HEK293 TMEM16A/YFP iodide influx fluorescence, ionomycin; normalized B-score (activity score, 25-100; higher = stronger inhibition) at 10 µM; hit rate 1.2% among 310,000; AID 588511, 2011;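 active = ratio plate-corrected score three or more library SD toward inhibition, starting fluorescence score within five deviations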;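 note: score derived from kinetic fluorescence span divided by baseline fluorescence per well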
CRFR2-BP ag: agonists of CRF-BP/CRF-R2 complex, primary screen, cell-based, HEK293, calcium dye fluorescence, uHTS. activation, % at 13.2 µM. AID 588473, 2011. CRF-binding protein / CRF receptor 2 complex (human). calcium dye fluorescence (FLIPR); percent of saturating CRF peptide response. hit rate 0.46% among 350,000;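 active = activation of at least 50%, plus an integration ratio under a set limit after plate pattern correction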;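 note: plate controls were neutral control wells without compound for no effect and CRF at EC100 for full effect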
TAAR1 agonist: human TAAR1 agonists, primary screen, Fluo-8 calcium fluorescence, CHO RD-HGA16 cells. Trace amine-associated receptor 1 (Homo sapiens), Q96RJ0. activation, % at 3 µM. hit rate 0.99% among 360,000. AID 624467, 2012. vehicle wells 0%, saturating PEA agonist 100%;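 active = activation above the mean activation of all test compounds in the run plus 3 SD, cut at about 38% in these data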
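Test system: RD-HGA16 (CHO) cells co-expressing Gα16 and hTAAR1; dosing: one-point dosing at 3 µM (nominal); timing: 17-24 h seeding, 75 min 37 °C dye, 30 min RT; signal: kinetic Fluo-8 calcium fluorescence; read-out basis: % activation relative to PEA EC100 response; controls: DMSO and PEA EC100; replicates: n 1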
TMEM16A act: TMEM16A chloride channel activators or potentiators, primary screen, cell-based, HTS | hit rate 0.3% among 340,000 | Anoctamin-1 (Mus musculus), Q8BHY3 | B-score at 10 µM | HEK293 TMEM16A/YFP-H148Q/I152L, iodide quench fluorescence; hits give low values;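 active = fluorescence-ratio B-score plate-corrected deviation score at least 3 library SD below zero, with starting fluorescence score within 5 deviations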;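 note: channel opened by trigger with iodide after compound preincubation; score built on the fluorescence ratio of max minus min over baseline; more negative score means more quench and so TMEM16A activation or potentiation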
* = called active by the depositor; i = inactive; . = no result shown. Compounds with a hit are over-represented: about 3.9% of the library has one in this group of screens.

SMILES	TAAR1 antag	CRFBP-R2 block	ANO1 block	CRFR2-BP ag	TAAR1 agonist	TMEM16A act
OCC[C@@H]1C[C@H](O)[C@@H](O)[C@]2(Cc3ccccc3O2)O1	.	5	i	-1	.	i
Cc1ccc(S(=O)(=O)N2CCC(c3nc4c(nnn4Cc4ccccc4)c(=O)[nH]3)CC2)cc1	-13	64*	i	2	13	i
Cc1ccc(-n2nc(C)c(Sc3ccccc3[N+](=O)[O-])c2N)cc1	8	52*	i	0	2	i
Cn1nc(C(C)(C)C)cc1C(=O)NCc1cc(F)cc2c1OCOC2	50*	-3	i	-1	9	i
CCSc1nnc(N2C(=O)C(O)=C(C(=O)c3ccco3)C2c2cccc(OC)c2)s1 (configuration not stated)	-29	-2	i	3	0	-6.9*
CCOC(=O)C1=C(O)c2ccccc2C(=O)/C1=C\c1ccc(C)cc1	.	-152	i	111*	.	i
CC(C)C1Oc2ccccc2N(CC(=O)NC2CCCCC2)C1=O (configuration not stated)	-1	-5	i	0	4	i
COc1nc(N)nc(N)c1NS(=O)(=O)c1ccc(C)cc1	-16	-3	i	0	1	i
CCOc1cccc(C(=O)Nc2ccc3oc(Cc4ccc(Cl)cc4)nc3c2)c1	38	-10	100*	1	5	i
COc1cccc(-c2c(C(=O)N/N=C(\C)COc3ccccc3)nnn2-c2nonc2N)c1	-15	-18	i	0	9	i
O=C(Nc1ccccc1C(F)(F)F)N1CCCCCC1	-1	-7	i	-3	5	i
COc1ccc(CNC(=O)C2(c3ccc(Cl)cc3)CC2)cc1	-26	61*	i	1	-1	i
CCOC(=O)CSc1nc2sc(C)c(C)c2c(=O)[nH]1	1	27	i	2	2	i
CCc1c(C)nc2ncnn2c1NCCc1ccc(Cl)cc1	13	21	i	-4	2	i
CC(C)(C)OC(=O)N1CCN(c2ccc(NC(=O)Cn3nnc(-c4ccccc4)n3)cc2)CC1	-5	28	i	-1	17	i
O=C(NC1CC1)c1cccc(S(=O)(=O)Nc2ccccc2F)c1	7	0	i	0	2	-4.9*
Nc1ccc2nc(-c3ccccc3)cnc2c1	17	-53	i	66*	9	i
C/C(CS(=O)(=O)c1ccc(Cl)c(Cl)c1)=N/NC(N)=S	1	12	i	-2	2	-8.5*
Cc1cc2nc(/C(C#N)=C\c3ccc(-c4ccccc4C(=O)O)o3)[nH]c2cc1C	6	-63	i	100*	6	i
CCOC(=O)[C@H]1[C@H]2COc3ccc(C)cc3[C@@H]2N2C(=O)c3cc(OC)c(OC)cc3NC(=O)[C@@]12C	-2	-7	i	0	2	i
COc1ccc(OC)c(CCNC(=O)CCCc2nnc3n(C)c(=O)c4sccc4n23)c1	10	0	i	1	-4	i
COc1cccc(CNC(=O)C2CSC3(C)CCC(=O)N23)c1 (configuration not stated)	-16	1	i	4	0	i
CC(C)c1ccc(C(=O)N2CCCCC2c2cc(C(=O)Nc3ccncc3)no2)cc1 (configuration not stated)	22	.	.	.	9	.
CC(C)(CNC(=S)NCCc1ccccc1)CNC(=S)NCCc1ccccc1	62*	-32	.	8	46*	i
COc1ccc(C2C(C(=O)N3CCN(c4ccccc4)CC3)c3ccccc3C(=O)N2C)cc1 (configuration not stated)	26	3	i	1	9	i
SMILES	TAAR1 antag	CRFBP-R2 block	ANO1 block	CRFR2-BP ag	TAAR1 agonist	TMEM16A act
C=CCOc1ccc(C2C(C(=O)c3ccco3)=C(O)C(=O)N2c2nnc(C)s2)cc1 (configuration not stated)	14	83*	i	7	0	-8.9*
CS(=O)(=O)c1ccccc1C(=O)Nc1ccc(-c2nc3ccccc3[nH]2)cc1	15	-6	i	0	4	i
CCN=C1S/C(=C\c2ccc(N3CCOCC3)cc2C)C(=O)N1CC	12	6	i	1	3	i
O=C(COC(=O)c1ccc(F)cc1F)Nc1ccc(S(=O)(=O)N2CCOCC2)cc1	3	-4	.	-2	2	.
O=C(NCc1ccccc1)c1ccc2c(=O)[nH]c3c(C(=O)NCC4CCCO4)sc(=S)n3c2c1 (configuration not stated)	-13	27	i	-4	0	i
C#CC[N+](C)(C)CCCCCCCC	1	-281	i	275*	1	i
Cc1cccc(Nc2ncccc2C(=O)NCc2cccs2)c1C	29	-65	i	-1	38*	i
COc1ccc(N2C(=O)CSC2c2ccc([N+](=O)[O-])cc2)cc1 (configuration not stated)	-1	83*	i	6	2	i
Cc1csc2c(N3CCN(C(=O)NC(C)(C)C)CC3)ncnc12	5	0	i	0	7	i
Cc1cc(Nc2cccc(F)c2)nc(NCc2ccccc2)n1	7	-140	i	-3	29	i
c1coc(CN(Cc2ccco2)c2ncnc3c2oc2ccccc23)c1	.	-6	100*	-1	.	i
Cc1ccc(C)c(N2CCN(C(=O)CCc3nc(-c4ccccc4C(F)(F)F)no3)CC2)c1	68*	9	.	1	7	.
O=S(=O)(NCCc1ccc(F)cc1)c1ccc(F)cc1Br	-1	2	.	-3	1	.
O=C(NC1CC1)c1cccc2c1C(=O)c1ccc(N3CCC(N4CCCCC4)CC3)cc1S2(=O)=O	6	-12	.	28	2	.
Cc1ccc(N(C(=O)Cn2nnc(-c3ccccc3F)n2)C(C(=O)NC2CCCC2)c2ccncc2)cc1 (configuration not stated)	18	51*	i	0	-2	i
O=C(CCNNC(=O)c1ccncc1)NCc1ccccc1	-30	-35	i	1	16	-14*
COc1ccccc1N(C)S(=O)(=O)c1ccc(C(=O)N(C)Cc2cccc(OC)c2OC)cc1	31	-6	.	-1	5	.
